Results: ChEMBL document CHEMBL3813633, “2-Aryl-8-aza-3-deazaadenosine analogues of 5'-O-[N-(salicyl)sulfamoyl]adenosine: Nucleoside antibiotics that block siderophore biosynthesis in Mycobacterium tuberculosis” (Bioorg Med Chem, 2016)
≈ marks a conversion by molar mass, not a printed value. Calls of active or inactive are those of the source. The rule behind the calls is not given here.

What was measured:
[1] = tested on: Mycobacterium tuberculosis; experiment: Antibacterial activity against Mycobacterium tuberculosis H37Rv under iron-deficient condition after 10 to 14 days by broth microdilution method; assay type: functional
Procedure, shortened: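 M. tuberculosis H37Rv broth microdilution in iron-deficient GAST (GAS medium without ferric ammonium citrate, pH 6.6). Compounds were added from DMSO stocks, with isoniazid as positive control and DMSO as negative control. Initial density was 10^4–10^5 cells/assay at 37 °C. Growth was read as OD620 at 10–14 days, when controls reached OD620 0.2–0.3. MIC was determined in triplicate.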

[2] = tested on: Mycobacterium tuberculosis; experiment: Antibacterial activity against Mycobacterium tuberculosis H37Rv at 50 uM under iron-replete condition after 10 to 14 days by broth microdilution method; assay type: functional, organism-based

SMILES	MIC [1]	Activity [2]
Nc1nc(-c2ccccc2)cc2c1nnn2[C@@H]1O[C@H](COS(=O)(=O)NC(=O)c2ccccc2O)[C@@H](O)[C@H]1O	25 µM (≈ 13.6 µg/mL)	inactive
Cc1ccc(-c2cc3c(nnn3[C@@H]3O[C@H](COS(=O)(=O)NC(=O)c4ccccc4O)[C@@H](O)[C@H]3O)c(N)n2)cc1	25 µM (≈ 13.9 µg/mL)	inactive
Nc1nc(-c2ccc(C(F)(F)F)cc2)cc2c1nnn2[C@@H]1O[C@H](COS(=O)(=O)NC(=O)c2ccccc2O)[C@@H](O)[C@H]1O	> 50 µM	inactive
COc1ccc2cc(-c3cc4c(nnn4[C@@H]4O[C@H](COS(=O)(=O)NC(=O)c5ccccc5O)[C@@H](O)[C@H]4O)c(N)n3)ccc2c1	19 µM (≈ 11.8 µg/mL)	inactive
Nc1nc(-c2ccc(F)cc2)cc2c1nnn2[C@@H]1O[C@H](COS(=O)(=O)NC(=O)c2ccccc2O)[C@@H](O)[C@H]1O	19 µM (≈ 10.6 µg/mL)	inactive
Nc1nc(-c2ccc3ccccc3c2)cc2c1nnn2[C@@H]1O[C@H](COS(=O)(=O)NC(=O)c2ccccc2O)[C@@H](O)[C@H]1O	12.5 µM (≈ 7.41 µg/mL)	inactive
